The source made the active and inactive calls. The calls are words filed in the database; no cut-off is given here.
Experiments:
[1] = (§1) Inhibition of Saccharomyces sp. alpha glucosidase by spectrophotometry
Summary of the method: (§2)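 Yeast (Saccharomyces sp.) α-glucosidase, 250 units/mL, in 50 mM sodium phosphate buffer with 100 mM NaCl, pH 6.9, 37 °C; substrate […] p-nitrophenyl α-D-glucopyranoside. Hydrolysis followed continuously as absorbance increase at 400 nm. 1-Deoxynojirimycin (0.425 mM) and acarbose (0.78 mM) served as positive controls. Modified literature method.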

[2] = tested on: Saccharomyces; assay: as §1; summary of the method: as §2
[3] = tested on: Saccharomyces; assay: Inhibition of Saccharomyces sp. alpha glucosidase at 800 uM by spectrophotometry

CC(C)=CCc1c(O)c(CC=C(C)C)c2c(c1O)C(=O)c1c(O)cc(C)c(CC=C(C)C)c1C2O (stereo not given) [KENGANTHRANOL B]
IC50 [1]: 6.3 µM
Activity [2]: Dose-dependent effect

COc1cc(O)c2c(c1)C(=O)c1cc(C)cc(O)c1C2=O [PHYSCION]
IC50 [1]: 192 µM
Activity [2]: Dose-dependent effect

COc1cc2c(c(O)c1/C=C/C(C)C)C(=O)c1c(O)cc(C)cc1C2=O
Activity [3]: inactive

O=c1c2cc(O)ccc2oc2cccc(O)c12
Activity [3]: inactive

CC(C)=CCc1c(C)c(CC=C(C)C)c2c(c1O)C(=O)c1c(O)cc(O)c(CC=C(C)C)c1C2 [HARUNGANOL B]
IC50 [1]: 12 µM
Activity [2]: Dose-dependent effect

COc1cc2c(c(O)c1CC(=O)C(C)C)C(=O)c1c(O)cc(C)cc1C2=O
Activity [3]: inactive

OC[C@H]1NC[C@H](O)[C@@H](O)[C@@H]1O [DUVOGLUSTAT]
IC50 [1]: 426 µM

COC1c2c(CC=C(C)C)c(C)cc(O)c2C(=O)c2c(O)cc3c(c21)CC(C(C)(C)O)O3 (stereo not given) [KENGANTHRANOL C]
IC50 [1]: 21.9 µM
Activity [2]: Dose-dependent effect

CC(C)=CCc1c(C)cc(O)c2c(O)c3c(cc12)C(CC=C(C)C)(CC=C(C)C)C(O)=CC3=O [HARUNGANIN]
IC50 [1]: 6 µM
Activity [2]: Dose-dependent effect

C[C@H]1O[C@H](O[C@H]2[C@H](O)[C@@H](O)[C@@H](O[C@H]3[C@H](O)[C@@H](O)C(O)O[C@@H]3CO)O[C@@H]2CO)[C@H](O)[C@@H](O)[C@@H]1N[C@H]1C=C(CO)C(O)[C@H](O)[C@H]1O (single isomer, unassigned) [ACARBOSE]
IC50 [1]: 780 µM

Source: ChEMBL document CHEMBL1157249, “Alpha-glucosidase inhibitory anthranols, kenganthranols A-C, from the stem bark of Harungana madagascariensis” (J Nat Prod, 2006)
